Results reported in ChEMBL document CHEMBL1909594, “Synthesis of polyfunctionalized piperidone oxime ethers and their cytotoxicity on HeLa cells” (Bioorg Med Chem Lett, 2011).
The source made the active and inactive calls. No cut-off for these calls is given here.

Key:
[1] = test system: HeLa; test: cells; type: functional, cell-based; conditions: Homo sapiens, 24 h
[2] = test system: HeLa; test: Ratio of camptothecin IC50 to compound IC50 for human HeLa cells; type: functional
[3] = test system: HeLa; test: Induction of apoptosis in human HeLa cells assessed as chromosomal condensation at 25 uM after 24 hrs using Hoechst staining method; type: functional, cell-based
Summary of the method: (§1)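 HeLa cells at 1 × 10⁴ cells/well in 96-well plates, in three replicates, were treated and incubated overnight at 37 °C. Cells were washed twice with PBS and fixed in 4% paraformaldehyde in PBS for one day. They were stained with 1 µg/mL Hoechst 33342 for 20 min at room temperature. Nuclei were imaged by fluorescence microscopy at 360/470 nm excitation/emission.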

[4] = test system: HeLa; test: Induction of apoptosis in human HeLa cells assessed as blebbing of cellular membrane at 25 uM after 24 hrs using Hoechst staining method; type: functional, cell-based; conditions: in the assay text read “by phase contrast microscopy” for “using Hoechst staining method”
Summary of the method: (§2)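 HeLa cells (ATCC) were grown in DMEM with 10% heat-inactivated FBS plus penicillin/streptomycin at 37 °C under 5% CO₂. Cells at 1 × 10⁵/well were exposed to compound for 24 h. Morphology changes were then examined by phase-contrast light microscopy against untreated cells.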

[5] = test system: HeLa; test: Induction of apoptosis in human HeLa cells assessed as chromosomal fragmentation at 25 uM after 24 hrs using Hoechst staining method; type: functional, cell-based
Summary of the method: as §1

[6] = test system: HeLa; test: Induction of apoptosis in human HeLa cells assessed as formation of apoptotic bodies at 25 uM after 24 hrs using Hoechst staining method; type: functional, cell-based
Summary of the method: as §1

[7] = test system: HeLa; test: Induction of apoptosis in human HeLa cells assessed as cell membrane rupture at 25 uM after 24 hrs using Hoechst staining method; type: functional, cell-based; conditions: in the assay text read “by phase contrast microscopy” for “using Hoechst staining method”
Summary of the method: as §2

[8] = test system: HeLa; test: Induction of apoptosis in human HeLa cells assessed as cytoplasm content release at 25 uM after 24 hrs using Hoechst staining method; type: functional, cell-based; conditions: in the assay text read “by phase contrast microscopy” for “using Hoechst staining method”
Summary of the method: as §2

[9] = test system: HeLa; test: Induction of apoptosis in human HeLa cells assessed as margination of chromation into horseshoe shaped structure at 25 uM after 24 hrs using Hoechst staining method; type: functional, cell-based
Summary of the method: as §1

[10] = test system: HeLa; test: Induction of apoptosis in human HeLa cells assessed as deformed nucleus/cytoplasm consistency at 25 uM after 24 hrs using Hoechst staining method; type: functional, cell-based
Summary of the method: as §1

[11] = test system: HeLa; test: Induction of apoptosis in human HeLa cells assessed as fragmentation of nucleus at 25 uM after 24 hrs using Hoechst staining method; type: functional, cell-based
Summary of the method: as §1

CO/N=C1\C[C@@H](c2ccc(F)cc2)N[C@@H](c2ccc(F)cc2)[C@@H]1C
IC50 [1]: 49.2 µM

CO/N=C1\C[C@@H](c2cccc(F)c2)N[C@@H](c2cccc(F)c2)[C@@H]1C
IC50 [1]: 38.4 µM

CO/N=C1\C[C@@H](c2ccc(C)cc2)N[C@@H](c2ccc(C)cc2)[C@@H]1C
IC50 [1]: 81.6 µM

CO/N=C1\C[C@@H](c2ccc(OC)cc2)N[C@@H](c2ccc(OC)cc2)[C@@H]1C
IC50 [1]: 154 µM

CC[C@@H]1/C(=N/OC)C[C@@H](c2ccccc2)N[C@H]1c1ccccc1
IC50 [1]: 57.3 µM

CO/N=C1\C[C@@H](c2ccccc2)N[C@@H](c2ccccc2)[C@@H]1C(C)C
IC50 [1]: 49.5 µM

CO/N=C1/[C@@H](C)[C@H](c2cccc(F)c2)N[C@H](c2cccc(F)c2)[C@H]1C
IC50 [1]: 37.9 µM

CO/N=C1/[C@@H](C)[C@H](c2ccc(C)cc2)N[C@H](c2ccc(C)cc2)[C@H]1C
IC50 [1]: 54.9 µM

CO/N=C1/[C@@H](C)[C@H](c2ccc(C(C)C)cc2)N[C@H](c2ccc(C(C)C)cc2)[C@H]1C
IC50 [1]: 51 µM

CO/N=C1/[C@@H](C)[C@H](c2ccc(OC)cc2)N[C@H](c2ccc(OC)cc2)[C@H]1C
IC50 [1]: 93.9 µM

CCOc1ccc([C@H]2N[C@@H](c3ccc(OCC)cc3)[C@H](C)/C(=N/OC)[C@@H]2C)cc1
IC50 [1]: 98 µM

CO/N=C1\C[C@@H](c2ccc(Cl)cc2)N(C)[C@@H](c2ccc(Cl)cc2)[C@@H]1C
IC50 [1]: 36.3 µM

CO/N=C1\C[C@@H](c2ccc(F)cc2)N(C)[C@@H](c2ccc(F)cc2)[C@@H]1C
IC50 [1]: 40.7 µM

CO/N=C1\C[C@@H](c2ccc(C)cc2)N(C)[C@@H](c2ccc(C)cc2)[C@@H]1C
IC50 [1]: 47.7 µM

CO/N=C1\C[C@@H](c2ccc(OC)cc2)N(C)[C@@H](c2ccc(OC)cc2)[C@@H]1C
IC50 [1]: 80.6 µM

CC[C@@H]1/C(=N/OC)C[C@@H](c2ccccc2)N(C)[C@H]1c1ccccc1
IC50 [1]: 41.7 µM

CO/N=C1\C[C@@H](c2ccccc2)N[C@@H](c2ccccc2)C1 (relative stereo)
IC50 [1]: 121 µM

CO/N=C1\C[C@@H](c2ccccc2)N[C@@H](c2ccccc2)[C@@H]1C (relative stereo)
IC50 [1]: 113 µM

CO/N=C1\C[C@@H](c2ccc(Br)cc2)N[C@@H](c2ccc(Br)cc2)[C@@H]1C (relative stereo)
IC50 [1]: 25 µM
Ratio IC50 [2]: 3
Activity [3]: Active
Activity [4]: Active
Activity [5]: Active
Activity [6]: Active
Activity [7]: Active
Activity [8]: Active
Activity [9]: Active
Activity [10]: Active
Activity [11]: Active

CO/N=C1\C[C@@H](c2ccc(Cl)cc2)N[C@@H](c2ccc(Cl)cc2)[C@@H]1C (relative stereo)
IC50 [1]: 49 µM

CC[C@@]1(O)C(=O)OCc2c1cc1n(c2=O)Cc2cc3ccccc3nc2-1 [CAMPTOTHECIN]
IC50 [1]: 8.93 µM

COc1cc([C@@H]2c3cc4c(cc3[C@@H](O[C@@H]3O[C@@H]5CO[C@@H](C)O[C@H]5[C@H](O)[C@H]3O)[C@H]3COC(=O)[C@H]23)OCO4)cc(OC)c1O [ETOPOSIDE]
IC50 [1]: 23.3 µM
